Source: article PMC7217345 (Annals of Oncology, 2020)

Columns and labels:
[1] = system: patients with metastatic castration-resistant prostate cancer; test: Phase I dose escalation; assay type: in vivo, human
How it was run: (§1)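 Open-label, single-centre 3+3 escalation in mCRPC. Capivasertib was given b.i.d. 4/7, starting at 320 mg with predefined escalation and de-escalation. A 7-day cycle 0 (single dose on D1) preceded 28-day cycles of capivasertib plus enzalutamide 160 mg daily. MTD/RP2D was the highest level with ≥6 patients and <1/3 with DLT. AEs were graded by CTCAE v4.0 from first dose to 30 days post-discontinuation. All treated patients were included.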

[2] = system: patients with metastatic castration-resistant prostate cancer; test: Treatment-related adverse events; assay type: in vivo, human; details: Total N=15, with enzalutamide
How it was run: as §1

[3] = Plasma pharmacokinetics of capivasertib; assay type: in vivo, human
How it was run: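 Venous blood was sampled serially up to 48 h post-dose on C0D1 (capivasertib alone) and on C2D1, C2D4 and C2D11 (with enzalutamide). Cmax, Tmax and AUC8h were derived. Geometric means of dose-normalised Cmax and AUC8h were compared between cycle 2 and cycle 0.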

pSer9 GSK3β = test: Pharmacodynamics: phosphorylated Ser9 GSK3β in platelet-rich plasma; assay type: in vivo, human; details: 400 mg alone (cycle 0)
How it was run: (§2)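 mCRPC patients took a single capivasertib dose on cycle 0 day 1, followed by PK and PD sampling. Combination with enzalutamide 160 mg daily began at C1D1, with capivasertib b.i.d. on a 4/7 schedule. Platelet-rich plasma and hair follicles were assayed for pSer9 and total GSK3β and for pThr246 and total PRAS40. Statistics used one-way ANOVA with […] and Dunnett's tests, with P<0.05 as significant.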

pThr246 PRAS40 = test: Pharmacodynamics: phosphorylated Thr246 PRAS40 in hair follicles; assay type: in vivo, human
How it was run: as §2

pERK = test: IHC for pERK expression in tumour biopsies; assay type: in vivo, human; details: with enzalutamide, including two of the responders
patients = details: 4 days on and 3 days off every week (4/7); cited from earlier work
[4] = system: metastatic prostate cancer patients; details: overall population; marked benefit for PTEN loss; cited from earlier work

For `NC1(C(=O)N[C@@H](CCO)c2ccc(Cl)cc2)CCN(c2nc[nH]c3nccc2-3)CC1` [capivasertib], the “patients experiencing a DLT (maculopapular rash)” value ([1]; 400 mg b.i.d., with enzalutamide) was 1/6, the “RP2D (recommended phase II dose)” value ([1]; 4/7 schedule, with enzalutamide 160 mg daily) was 400 mg b.i.d and the “fatal SAEs” value ([1]; all dose levels) was “no fatal SAEs”. The “patients with dosing interruption or reduction” value ([1]; beyond cycle 1, six of fourteen patients) was 42.9%, the “dosing interruptions or reductions due to AEs” value ([1]; during the DLT period, five of nine patients) was 55.6% and the “AEs judged to be treatment-related” value ([1]; of 259 AEs, safety population) was 42.5%. The AEs reported ([1]; safety population, all dose levels) was 259, the “Hyper-glycaemia, Grade 3/4” value [2] was 26.7% and the “patients in whom enzalutamide decreased both Cmax and AUC” value ([3]; compared with capivasertib monotherapy) was 11 out of 13. The “approximate mean decrease of Cmax and AUC” value ([3]; cycle 2 (with enzalutamide) compared with cycle 0 (monotherapy)) was about 40%, the “mean decrease in pGSK3β compared with baseline” value (“mean decrease in pGSK3β” below) (pSer9 GSK3β; 2 h after dose) was 56% and the “mean decrease in pGSK3β” value (pSer9 GSK3β; 4 h after dose) was 44%. For the same compound, the “mean decrease in pGSK3β” value (pSer9 GSK3β; 8 h after dose) was 22%, the “mean percentage reduction in PRAS40” value (pThr246 PRAS40; 320 mg with enzalutamide) was −34% and the “mean percentage reduction in PRAS40” value (pThr246 PRAS40; 320 mg without enzalutamide) was 38%. The “mean percentage reduction in PRAS40” value (pThr246 PRAS40; 400 mg with enzalutamide) was 22%, the “mean percentage reduction in PRAS40” value (pThr246 PRAS40; 400 mg without enzalutamide) was 23% and the “mean percentage reduction in PRAS40” value (pThr246 PRAS40; 480 mg with enzalutamide) was 40%. For the same compound, the “mean percentage reduction in PRAS40” value (pThr246 PRAS40; 480 mg without enzalutamide) was 26%, the “pERK expression by IHC, post-treatment vs baseline” value (pERK) was “increased after treatment in three patients” and the “single-agent recommended phase II dose (RP2D)” value (patients) was 480 mg b.i.d.
For `CC(C)NC[C@@H](C(=O)N1CCN(c2ncnc3c2[C@H](C)C[C@H]3O)CC1)c1ccc(Cl)cc1` [ipatasertib], the “rPFS, abiraterone with vs without ipatasertib” value [4] is listed as “improved rPFS”.
